Assays:
[1] = Selectivity index, ratio of CC50 for human MT4 cells to IC50 for wild type HIV1 3B; assay type: functional
[2] = system: Human immunodeficiency virus 1; assay: Antiviral activity against wild type HIV1 3B infected in human MT4 cells assessed as inhibition of virus-induced cytopathogenicity after 5 days by MTT assay; assay type: functional, organism-based; details: Human immunodeficiency virus 1, 3B, MT4, 120 h
In short: (§1)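 MT-4 cells in exponential growth were pelleted (5 min, 220 g) and resuspended at 6×10^5 cells/mL. They were infected at the start with 100-300 CCID50 of virus stock and exposed to serial 5-fold compound dilutions in triplicate wells. Viability was read by MTT at 540 and 690 nm after 5 days, using the median OD of three wells. EC50 is the concentration giving 50% protection from viral cytopathic effect.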

[3] = system: Human immunodeficiency virus 1; assay: Antiviral activity against HIV1 harboring reverse transcriptase K103N/Y181C mutant infected in human MT4 cells assessed as inhibition of virus-induced cytopathogenicity after 5 days by MTT assay; assay type: functional, organism-based; details: Human immunodeficiency virus 1, MT4, 120 h
In short: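 MT-4 cells (6×10^5 cells/mL after spinning at 220 g for 5 min) infected with 100-300 CCID50 of the double RT mutant strain derived from wild-type LAI. Serial 5-fold compound dilutions tested in triplicate alongside mock-infected wells. Viability read by MTT at 540 and 690 nm on day 5, using the median OD of three wells. IC50 is the concentration giving 50% protection from viral cytopathic effect.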

[4] = Cytotoxicity against human MT4 cells after 5 days by MTT assay; assay type: cell-based
In short: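 Mock-infected MT-4 cells received culture medium in place of virus, at 6×10^5 cells/mL, run in parallel triplicate wells with serial 5-fold compound dilutions. After 5 days, MTT reduction was read at 540 and 690 nm, using the median OD of three wells. CC50 is the concentration lowering OD540 of the mock-infected control by 50%.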

[5] = system: Human immunodeficiency virus 2; assay: Antiviral activity against HIV2 ROD infected in human MT4 cells assessed as inhibition of virus-induced cytopathogenicity after 5 days by MTT assay; assay type: functional, organism-based; details: Human immunodeficiency virus 2, ISOLATE ROD, MT4, 120 h; in short: as §1
[6] = Ratio of compound selectivity index to zidovudine selectivity index for human MT4 cells
[7] = system: Human immunodeficiency virus 1; assay: Ratio of zidovudine IC50 to compound IC50 for wild type HIV1 3B; assay type: functional

With `CCCNC(c1ccc(/C=C/C#N)cc1)c1ccnc(Nc2ccc(C#N)cc2)n1` (stereo not given) the “Ratio CC50/IC50” value [1] was 319, the IC50 [2] was 0.107 µM and the IC50 [3] was > 37.3 µM. For the same compound, the CC50 at 120 h [4] was 34 µM and the IC50 [5] was > 37.3 µM.
With `CCNC(c1ccc(/C=C/C#N)cc1)c1ccnc(Nc2ccc(C#N)cc2)n1` (stereo not given) the “Ratio CC50/IC50” value [1] was 194, the IC50 [2] was 0.192 µM and the IC50 [3] was > 37.3 µM. For the same compound, the CC50 at 120 h [4] was 37.3 µM and the IC50 [5] was > 37.3 µM.
With `Cc1cn([C@H]2C[C@H](N=[N+]=[N-])[C@@H](CO)O2)c(=O)[nH]c1=O` [ZIDOVUDINE] the “Ratio CC50/IC50” value [1] was >14124, the IC50 [2] was 0.0066 µM and the IC50 [3] was 0.0077 µM. For the same compound, the CC50 at 120 h [4] was > 93.5 µM and the IC50 [5] was 0.0017 µM.
With `CC(C)NC(c1ccc(/C=C/C#N)cc1)c1ccnc(Nc2ccc(C#N)cc2)n1` (stereo not given) the “Ratio CC50/IC50” value [1] was 405, the IC50 [2] was 0.08 µM and the IC50 [3] was > 32.3 µM. The CC50 at 120 h [4] was 32.3 µM and the IC50 [5] was > 32.3 µM.
In the case of `CCNC(c1ccnc(Nc2ccc(C#N)cc2)n1)c1ccccc1Cl` (stereo not given), the “Ratio CC50/IC50” value [1] is reported as 113, the IC50 [2] is reported as 0.35 µM and the IC50 [3] is reported as > 39.4 µM. The CC50 at 120 h [4] was 39.4 µM and the IC50 [5] was > 39.4 µM.
In the case of `Nc1ccn([C@@H]2CS[C@H](CO)O2)c(=O)n1` [LAMIVUDINE], the “Ratio CC50/IC50” value [1] is reported as >22, the IC50 [2] is reported as 3.89 µM and the CC50 at 120 h [4] is reported as > 87.2 µM. The IC50 [5] was 15.5 µM.
For `CCCNC(c1ccc(C#N)cc1)c1ccnc(Nc2ccc(C#N)cc2)n1` (stereo not given), the “Ratio CC50/IC50” value [1] was “<=4”, the IC50 [2] was ≥ 9.45 µM and the IC50 [3] was > 34.9 µM. For the same compound, the CC50 at 120 h [4] was 34.9 µM and the IC50 [5] was > 34.9 µM.
In the case of `CC(O)CNC(c1ccc(C#N)cc1)c1ccnc(Nc2ccc(C#N)cc2)n1` (stereo not given), the “Ratio CC50/IC50” value [1] is reported as >3, the IC50 [2] is reported as 23.9 µM and the IC50 [3] is reported as > 65 µM. The CC50 at 120 h [4] was > 65 µM and the IC50 [5] was > 65 µM.
For `CC(C)NC(c1ccnc(Nc2ccc(C#N)cc2)n1)c1ccccc1Cl` (stereo not given), the “Ratio CC50/IC50” value [1] was 879, the IC50 [2] was 0.04 µM and the IC50 [3] was > 35.5 µM. For the same compound, the CC50 at 120 h [4] was 35.5 µM and the IC50 [5] was > 35.5 µM.
For `CC(O)CNC(c1ccnc(Nc2ccc(C#N)cc2)n1)c1ccccc1Cl` (stereo not given), the “Ratio CC50/IC50” value [1] was 105, the IC50 [2] was 0.33 µM and the IC50 [3] was > 34.7 µM. The CC50 at 120 h [4] was 34.7 µM and the IC50 [5] was > 34.7 µM.
With `N#Cc1ccc(Nc2nccc(C(NC3CC3)c3ccc(C#N)cc3)n2)cc1` (stereo not given) the “Ratio CC50/IC50” value [1] was <1, the IC50 [2] was > 34.7 µM and the IC50 [3] was > 34.7 µM. For the same compound, the CC50 at 120 h [4] was 34.7 µM and the IC50 [5] was > 34.7 µM.
In the case of `CCNC(c1ccc(C#N)cc1)c1ccnc(Nc2ccc(C#N)cc2)n1` (stereo not given), the “Ratio CC50/IC50” value [1] is reported as 7, the IC50 [2] is reported as 21.1 µM and the IC50 [3] is reported as > 158 µM. For the same compound, the CC50 at 120 h [4] was 158 µM and the IC50 [5] was > 158 µM.
For `N#C/C=C/c1ccc(C(NC2CC2)c2ccnc(Nc3ccc(C#N)cc3)n2)cc1` (stereo not given), the “Ratio CC50/IC50” value [1] was 287, the IC50 [2] was 0.196 µM and the IC50 [3] was > 56.1 µM. For the same compound, the CC50 at 120 h [4] was 56.1 µM and the IC50 [5] was > 56.1 µM.
For `CC(C)NC(c1ccc(C#N)cc1)c1ccnc(Nc2ccc(C#N)cc2)n1` (stereo not given), the IC50 [2] was > 69.2 µM, the IC50 [3] was > 69.2 µM and the CC50 at 120 h [4] was 69.2 µM. For the same compound, the IC50 [5] was > 69.2 µM.
For `CNC(c1ccc(/C=C/C#N)cc1)c1ccnc(Nc2ccc(C#N)cc2)n1` (stereo not given), the “Ratio CC50/IC50” value [1] was 385, the IC50 [2] was 0.108 µM and the IC50 [3] was > 41.4 µM. For the same compound, the CC50 at 120 h [4] was 41.4 µM and the IC50 [5] was > 41.4 µM.
In the case of `CCCNC(c1ccnc(Nc2ccc(C#N)cc2)n1)c1ccccc1Cl` (stereo not given), the “Ratio CC50/IC50” value [1] is reported as 1422, the IC50 [2] is reported as 0.048 µM and the IC50 [3] is reported as > 68.5 µM. For the same compound, the CC50 at 120 h [4] was 68.5 µM and the IC50 [5] was > 68.5 µM.
With `CC(C)Nc1cccnc1N1CCN(C(=O)c2cc3cc(NS(C)(=O)=O)ccc3[nH]2)CC1` [DELAVIRDINE] the “Ratio CC50/IC50” value [1] was >54, the IC50 [2] was 0.81 µM and the CC50 at 120 h [4] was 43.8 µM.
For `N#Cc1ccc(Nc2nccc(C(NC3CC3)c3ccccc3Cl)n2)cc1` (stereo not given), the “Ratio CC50/IC50” value [1] was 317, the IC50 [2] was 0.12 µM and the IC50 [3] was > 37.9 µM. For the same compound, the CC50 at 120 h [4] was 37.9 µM and the IC50 [5] was > 37.9 µM.
In the case of `O=C1Nc2ccc(Cl)cc2[C@@](C#CC2CC2)(C(F)(F)F)O1` [EFAVIRENZ], the “Ratio CC50/IC50” value [1] is reported as >280, the IC50 [2] is reported as 0.0226 µM and the IC50 [3] is reported as 0.16 µM.
In the case of `Cc1ccnc2c1NC(=O)c1cccnc1N2C1CC1` [NEVIRAPINE], the “Ratio CC50/IC50” value [1] is reported as >148, the IC50 [2] is reported as 0.101 µM and the IC50 [3] is reported as 0.9 µM. For the same compound, the CC50 at 120 h [4] was > 15 µM.
In the case of `N#C/C=C/c1ccc(C(NN)c2ccnc(Nc3ccc(C#N)cc3)n2)cc1` (stereo not given), the “Ratio CC50/IC50” value [1] is reported as 106367, the IC50 [2] is reported as 0.00175 µM and the ratio of compound SI to zidovudine SI [6] is reported as 7. For the same compound, the IC50 [3] was 5.33 µM, the “Ratio IC50” value [7] was 4 and the CC50 at 120 h [4] was 186 µM. It also gave an IC50 [5] of 5.05 µM.
With `CNC(c1ccc(C#N)cc1)c1ccnc(Nc2ccc(C#N)cc2)n1` (stereo not given) the “Ratio CC50/IC50” value [1] was 12, the IC50 [2] was 15.2 µM and the IC50 [3] was > 189 µM. For the same compound, the CC50 at 120 h [4] was 189 µM and the IC50 [5] was > 189 µM.
In the case of `CNC(c1ccnc(Nc2ccc(C#N)cc2)n1)c1ccccc1Cl` (stereo not given), the “Ratio CC50/IC50” value [1] is reported as 571, the IC50 [2] is reported as 0.063 µM and the IC50 [3] is reported as > 36.1 µM. For the same compound, the CC50 at 120 h [4] was 36.1 µM and the IC50 [5] was > 6.09 µM.
With `N#Cc1ccc(Nc2nccc(C(NN)c3ccc(C#N)cc3)n2)cc1` (stereo not given) the “Ratio CC50/IC50” value [1] was 172, the IC50 [2] was 0.234 µM and the IC50 [3] was 5.95 µM. For the same compound, the CC50 at 120 h [4] was 40.2 µM and the IC50 [5] was 2.92 µM.

— ChEMBL document CHEMBL3286160, “Design and synthesis of a new series of modified CH-diarylpyrimidines as drug-resistant HIV non-nucleoside reverse transcriptase inhibitors” (Eur J Med Chem, 2014)
